Source: PubChem
Rows were chosen to be rich in hits. Some 2.6% of all compounds tested hit in one or more screens of this group.
MC4R antagonist: antagonists of human melanocortin 4 receptor (MC4R) | P32245 | MC4R-expressing cells, MTII-stimulated cAMP, LANCE TR-FRET | inhibition, % at 6.5 µM | 360,000 compounds, 0.48% hits | AID 540295;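 active means inhibition above its plate's cutoff, the mean of tested wells on that plate plus 3 SD, cut at about 29% in these data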;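 further: 0% = Melanotan II alone and 100% = Melanotan II plus saturating MCL0020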
Target sequence (P32245 whole entry, looked up): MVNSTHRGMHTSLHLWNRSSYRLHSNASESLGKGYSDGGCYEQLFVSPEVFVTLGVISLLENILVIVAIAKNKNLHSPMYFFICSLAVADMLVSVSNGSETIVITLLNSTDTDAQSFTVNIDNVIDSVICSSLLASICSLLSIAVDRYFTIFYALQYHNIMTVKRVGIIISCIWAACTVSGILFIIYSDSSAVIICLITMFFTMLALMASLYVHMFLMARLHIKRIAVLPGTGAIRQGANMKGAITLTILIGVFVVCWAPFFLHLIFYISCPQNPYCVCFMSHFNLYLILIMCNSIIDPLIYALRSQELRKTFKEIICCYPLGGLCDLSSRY
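system = U2OS cells with stable human MC4R expression | also added = Melanotan II challenge after compound preincubation | dosing = one concentration, 6.5 µM nominal | incubation = compound 30 min, challenge 1 h, detection 1 h | measured by = TR-FRET with Eu-cAMP and labeled anti-cAMP, 671 nm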
Exocytosis inh: lytic granule exocytosis inhibition | TALL-104 LAMP-1 surface exposure, flow cytometry; cells stimulated with thapsigargin and PMA | inhibition, % at 10 µM | 360,000 compounds, 0.66% hits | AID 651702;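 active means inhibition above about 55%, limit read from the data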
PGE2 EP2 inh: blocks the human prostaglandin E2 receptor EP2; P43116; C6 glioma cells expressing human EP2, cAMP TR-FRET; cells stimulated with saturating PGE2; inhibition, % at 25 µM; 260,000 compounds, 0.52% hits;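 active means percent inhibition above 40 after rounding to a whole number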;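 further: rat C6 glioma host cells with rolipram phosphodiesterase inhibitor present; the protocol text gives 20 µM as final concentration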
Target sequence (P43116 whole entry, looked up): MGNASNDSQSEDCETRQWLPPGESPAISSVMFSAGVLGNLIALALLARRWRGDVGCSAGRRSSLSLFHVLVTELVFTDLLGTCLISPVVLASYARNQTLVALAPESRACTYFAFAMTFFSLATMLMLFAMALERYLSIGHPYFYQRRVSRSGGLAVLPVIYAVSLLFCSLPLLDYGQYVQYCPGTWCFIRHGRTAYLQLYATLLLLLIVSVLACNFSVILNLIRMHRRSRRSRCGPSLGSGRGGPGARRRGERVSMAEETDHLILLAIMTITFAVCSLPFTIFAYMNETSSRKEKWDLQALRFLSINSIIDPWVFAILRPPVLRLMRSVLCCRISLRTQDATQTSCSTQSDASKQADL
MC4R barr agon: activates human MC4R beta-arrestin recruitment; AID 540308; activation, % at 8.9 µM; 360,000 compounds, 0.98% hits; P32245; U2OS MC4R beta-arrestin complementation, luminescence; percent of melanotan II response, DMSO zero;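 active means activation above a per-plate cutoff, the mean activation of sample wells on that plate plus 3 SD, cut at about 8% in these data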
EP2 mod: EP2 receptor (human) modulation | P43116 | EP2-expressing cells, cAMP HTRF FRET, PGE2 co-stimulation | induction, % at 25 µM | 260,000 compounds, 0.83% hits | AID 940;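 active means compounds whose cAMP rise, as percent of the full-agonist control response, exceeds 60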;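 further: rat C6 glioma line stably carrying human EP2 under a CMV promoter; the protocol text gives 20 µM as final concentration; 100% = response of wells given 1 µM PGE2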
T cell modulator: T cell immune modulators affecting CD8 T cell-vesicle binding | 2C CD8+ T cell-vesicle binding, flow cytometry; hits give low values | 330,000 compounds, 0.068% hits | response (vesicle binding), % at 7 µM | AID 2052;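 active means response, share of CD8 T cells binding vesicles, and their 90th percentile fluorescence all below set limits, cut at about 80% in these data, passing the limit was not always enough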;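 further: values below 100% mean blocked vesicle binding to the CD8+ T cells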
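Assay system: 2C TCR transgenic mouse naive CD8+ T cells, MACS-purified | Read-out: CD8+ gate FL2 mean fluorescence as % of same-row positive control | Signal: High-throughput flow cytometry with anti-B7-1 and anti-CD8 staining | Timing: Binding step 1.5 h, 37 °C, antibody labelling 20 min, ice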
* = called active by the depositor; i = inactive; x = no result shown; ! = not confirmed by another sample.

SMILES | MC4R antagonist | Exocytosis inh | PGE2 EP2 inh | MC4R barr agon | EP2 mod | T cell modulator
COCCCNC(=O)c1c(NC(=O)c2ccccc2C)sc2c1CCCC2 | x | x | 45.3* | x | -23.4 | x
CCOc1ccc(C(=O)Nc2nnc(C)s2)cc1OCC | 13.2 | 1.8 | 1.5 | 1.6 | 30.4 | 760.0
NCOC(=O)Cc1ccc(Br)cc1 | x | x | 54.5* | x | 10.4 | x
C=CCN1C(=O)/C(=C/c2ccc(-c3ccc(F)cc3)o2)SC1=S | 1.9 | 93.2* | x | -2.0 | x | 372.0
COc1ccc(C(=O)c2no[n+]([O-])c2C(=O)c2ccc(OC)cc2)cc1 | 1.5 | 102.8* | 64.7* | 8.0 | -1.3 | 342.6
CCOC(=O)c1c(NC(=O)COc2cccc3c2CCN(Cc2ccc(F)cc2)C3=O)sc2c1CCC2 | x | x | 6.0 | x | 31.2 | 136.5
ClC(=Nc1cccc2ccccc12)N(c1ccccc1)c1ccccc1 | x | x | 39.7* | x | 37.8 | x
CCOC(=O)c1c(-c2ccc(C)cc2)csc1NC1=NS(=O)(=O)c2ccccc21 | -1.2 | -0.8 | 7.3 | 0.2 | 34.1 | 114.7
Cc1nc2sc(C(=O)Nc3ccccc3)c(N)c2c(C)c1[N+](=O)[O-] | -9.0 | -8.4 | 5.4 | 9.3* | -29.2 | 705.1
O=C(CCNc1ccc(Cc2ccncc2)cc1)c1ccc([N+](=O)[O-])cc1 | 20.9 | 89.5* | 2.5 | -0.3 | -36.6 | 386.1
COc1ccc(-c2nc3c4ccccc4ccn3c2CN2CCCCC2)cc1OC | -6.0 | -1.4 | 9.4 | 1.2 | 64.0* | 309.8
C/C(=N\Nc1ccc(Cl)c(C(=O)O)c1)c1ccccn1 | 8.4 | -7.4 | 9.3 | -1.2 | 12.5 | 519.1
Brc1ccc(CSc2nnc(-c3cnccn3)n2Cc2ccco2)cc1 | -15.8 | 0.5 | x | -0.1 | 15.7 | 267.7
COc1ccccc1NC(=O)Nc1nc(C(N)CCc2ccccc2)cs1 (configuration not stated) | 1.2 | 2.5 | x | 2.0 | x | x
COc1ccccc1-c1nc(S(=O)(=O)c2ccccc2)c(N2CCCCC2)o1 | 32.3* | -4.0 | x | -0.8 | x | 188.0
Cc1ccc2[nH]c(C)cc(=S)c2c1 | -5.0 | 0.0 | 12.7 | -0.4 | 75.0*! | x
Cc1cc(C)c(S(=O)(=O)N(C)CC(=O)NCc2ccccn2)c(C)c1 | 1.5 | 0.1 | 11.3 | 0.1 | -10.4 | 152.8
Nc1c(S(=O)(=O)c2cccs2)c2nc3ccccc3nc2n1/N=C/c1cccc(O)c1 | 16.9 | 14.6 | 40.9* | 8.4* | -7.1 | 288.2
CC(=O)c1ccc(S(=O)(=O)N2CCC(c3nnc(SCCN4CCCC4)n3C)CC2)cc1 | 11.5 | -4.8 | x | 0.4 | x | 421.5
C/C(=N\NC(=S)NCCc1ccccc1)c1ccc(Cl)cc1Cl | 1.9 | 88.4* | x | -4.1 | x | 338.5
CCC(c1nnnn1C1CCCC1)N(Cc1ccccc1)Cc1cc2cc(OC)ccc2[nH]c1=O (configuration not stated) | x | x | 15.3 | x | 73.9* | x
N#C/C(=C\c1ccco1)c1nc2ccccc2s1 | 5.7 | -5.1 | 3.0 | 3.7 | -48.1 | 212.1
COCCNc1nc(Oc2cccc(NC(C)=O)c2)c2sc(-c3ccccc3)cc2n1 | 22.8 | 47.4 | x | 9.1* | x | x
NC(N)=N/N=C(\N=Nc1ccccc1)c1cccc2cccnc12 | -11.1 | -0.8 | x | 0.9 | x | x
C=CCc1cc(C)ccc1OCCCC(C(=O)OCC)C(=O)OCC | 8.7 | -0.6 | 7.0 | 2.3 | 61.3* | i
SMILES | MC4R antagonist | Exocytosis inh | PGE2 EP2 inh | MC4R barr agon | EP2 mod | T cell modulator
COc1ccccc1NC(=O)c1cc2ccccc2o1 | 2.1 | -1.8 | 18.8 | 0.0 | 29.0 | 330.5
Cc1nc2ccccc2cc1C(=O)N/N=C/c1ccco1 | 4.8 | -3.0 | 1.7 | -1.9 | -4.9 | 169.9
Cc1ccccc1N(C(=O)c1snc(C(N)=O)c1N)C(C(=O)NCc1ccccc1)c1ccc(O)cc1 (configuration not stated) | 28.5 | 63.6* | x | 1.7 | x | i
Cc1ccc(Nc2nc(N)nc(CN3CCCCCC3)n2)c(C)c1 | 6.2 | 0.9 | 13.2 | -0.4 | -19.2 | 163.7
Nc1ncnc2c1ncn2[C@@H]1O[C@H](CNCc2ccc(OCc3ccccc3)cc2)[C@@H](O)[C@H]1O | 1.9 | -0.5 | x | -0.1 | x | 240.5
CCC(CC)c1nnc(NC(=O)CSCc2c(C)noc2C)s1 | 6.7 | -7.2 | x | 0.1 | x | x
O=C(C1CCC(=O)N1Cc1ccccc1Cl)N1CCN(c2cccc(Cl)c2)CC1 (configuration not stated) | 13.9 | 0.5 | 69.1* | 0.4 | x | 172.6
Clc1ccc(CSc2nnc(-c3ccncc3)s2)cc1 | 2.6 | 10.5 | 9.1 | 0.1 | -23.3 | 349.1
NC(=O)c1ccsc1NC(=O)c1ccc(S(=O)(=O)N2CCCc3ccccc32)cc1 | 6.5 | 0.7 | 19.4 | 8.5* | -70.8 | 803.2
N#CCC(=O)N/N=C/c1cccc(Oc2ccccc2)c1 | 4.2 | -1.3 | 8.4 | 0.3 | 40.7 | 162.1
O=[N+]([O-])c1ccc(N(c2ccccc2)c2ccccc2)cc1 | 13.5 | 2.0 | 6.5 | -0.7 | 60.7* | 458.0
NS(=O)(=O)c1cc(Br)c(N=Nc2ccc(O)c3ncccc23)c(Br)c1 | x | x | 46.5* | x | -16.6 | x
O=P(NC1CCCCC1)(c1ccccc1)c1ccccc1 | 5.6 | -4.1 | x | 0.3 | x | x
O=[N+]([O-])c1cc(S(=O)(=O)N2CCCC2)ccc1N/N=C/c1ccncc1 | -3.5 | -2.6 | 8.5 | -1.3 | -30.4 | 365.1
CC(C)C(NC(=O)c1ccc(Cl)cc1)C(=O)NC1=NCCS1 (configuration not stated) | 1.6 | -0.4 | 15.6 | -2.3 | -17.7 | 476.7
CN1[C@@H](c2ccccc2)CC(=NO)C[C@H]1c1ccccc1 | x | x | 41.9* | x | 39.4 | x
O=C(Nc1ccc(Cl)c([N+](=O)[O-])c1)c1ccc(NCCCN2CCOCC2)c([N+](=O)[O-])c1 | 4.7 | 31.7 | 8.5 | 19.8* | 0.3 | i
Cc1ccc(S(=O)(=O)Oc2cc(S(=O)(=O)O)cc3cc(S(=O)(=O)O)cc(N)c23)cc1 | x | x | 60.8* | x | 31.8 | x
Cc1ccc(C2(C(=O)N[C@H](Cn3nc(-c4cccs4)ccc3=O)C(C)C)CC2)cc1 | x | x | 5.2 | x | 75.6* | x
COc1ccc(Cl)cc1N(CC(=O)NCCSc1ccccn1)S(=O)(=O)c1ccccc1 | 1.9 | 69.2* | x | -0.2 | x | 351.5
COc1ccc(C2CC(=O)Oc3c(C(CCN4CCCCC4)c4ccc(N(C)C)cc4)c(OC)cc(OC)c32)cc1 (configuration not stated) | -3.5 | -1.4 | 23.6 | 0.0 | 5.2 | x
CCS(=O)(=O)c1ncc(Cl)c(C(=O)Nc2ccc(C)cc2)n1 | 0.1 | -21.4 | x | -0.4 | x | 85.8
Cc1cccc2sc(N(CCCN(C)C)C(=O)COc3ccc(Cl)cc3)nc12 | 9.8 | 9.0 | 3.5 | 5.0 | -72.0 | 366.1
